Measured values published in ChEMBL document CHEMBL2331384, “Synthesis, crystal structure and antibacterial activity of new highly functionalized ionic compounds based on the imidazole nucleus” (2013).
Activity calls are given as the source filed them. No cut-off for these calls is given here.

Experiments:
Salmonella typhimurium [1] = assay: Antimicrobial activity against Salmonella typhimurium ATCC 07095 at 200 ug after overnight incubation by disk-diffusion method; format: functional; conditions: for diameter of the inhibition zone (DIZ): Salmonella enterica subsp. enterica serovar Typhimurium; for zone of inhibition at 200 µg/disc: Salmonella enterica, read-out: DIZ
Method in brief: (§1)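 Bacterial suspension spread over a Mueller–Hinton agar surface. 6 mm paper disks each loaded with 200 µg of compound dissolved in DMSO were placed on the agar. Plates were incubated overnight at 37 °C, and inhibition zone diameters were measured with a ruler in mm.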

Pseudomonas aeruginosa [2] = assay: Antimicrobial activity against Pseudomonas aeruginosa ATCC 27853 after 1 day by agar dilution method; format: functional; conditions: ATCC 27853, 24 h
Method in brief: (§2)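 Inoculum was an overnight broth culture diluted to about 10^6 cell/mL. MIC (µg/mL) was determined by a standardized agar dilution technique after 1 day of exposure.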

Pseudomonas aeruginosa [3] = assay: Antimicrobial activity against Pseudomonas aeruginosa ATCC 27853 at 200 ug after overnight incubation by disk-diffusion method; format: functional; conditions: for zone of inhibition at 200 µg/disc: read-out: DIZ; method in brief: as §1
Escherichia coli [4] = assay: Antimicrobial activity against Escherichia coli ATTC-25922 after 1 day by agar dilution method; format: functional; conditions: ATTC-25922, 24 h; method in brief: as §2
Escherichia coli [5] = assay: Antimicrobial activity against Escherichia coli ATTC-25922 at 200 ug after overnight incubation by disk-diffusion method; format: functional; conditions: for zone of inhibition at 200 µg/disc: read-out: DIZ; method in brief: as §1
Staphylococcus aureus [6] = assay: Antimicrobial activity against Staphylococcus aureus ATTC-25923 at 200 ug after overnight incubation by disk-diffusion method; format: functional; conditions: for zone of inhibition at 200 µg/disc: read-out: DIZ; method in brief: as §1
Salmonella typhimurium [7] = assay: Antimicrobial activity against Salmonella typhimurium ATCC 07095 after 1 day by agar dilution method; format: functional, Salmonella enterica subsp. enterica serovar Typhimurium; conditions: Salmonella enterica, ATCC 07095, 24 h; method in brief: as §2
Staphylococcus aureus [8] = assay: Antimicrobial activity against Staphylococcus aureus ATTC-25923 after 1 day by agar dilution method; format: functional; conditions: ATTC-25923, 24 h; method in brief: as §2
Salmonella typhimurium [9] = assay: Antimicrobial activity against Salmonella typhimurium ATCC 07095 at 100 ug after overnight incubation by disk-diffusion method; format: functional, organism-based; conditions: Salmonella enterica subsp. enterica serovar Typhimurium
Staphylococcus aureus [10] = assay: Antimicrobial activity against Staphylococcus aureus ATTC-25923 at 100 ug after overnight incubation by disk-diffusion method; format: functional, organism-based
Escherichia coli [11] = assay: Antimicrobial activity against Escherichia coli ATTC-25922 at 100 ug after overnight incubation by disk-diffusion method; format: functional, organism-based

MIC (Pseudomonas aeruginosa [2]) [µg/mL]	MIC (Escherichia coli [4]) [µg/mL]	MIC (Salmonella typhimurium [7]) [µg/mL]	MIC (Staphylococcus aureus [8]) [µg/mL]	Molecule	diameter of the inhibition zone (DIZ) (Salmonella typhimurium [1])	zone of inhibition at 200 µg/disc (Pseudomonas aeruginosa [3]) [mm]	zone of inhibition at 200 µg/disc (Escherichia coli [5]) [mm]	zone of inhibition at 200 µg/disc (Staphylococcus aureus [6]) [mm]	zone of inhibition (Salmonella typhimurium [9]) [mm]	zone of inhibition (Staphylococcus aureus [10]) [mm]	zone of inhibition (Escherichia coli [11]) [mm]	diameter of the inhibition zone (DIZ) (Pseudomonas aeruginosa [3])	diameter of the inhibition zone (DIZ) (Escherichia coli [5])	zone of inhibition at 200 µg/disc (Salmonella typhimurium [1]) [mm]	diameter of the inhibition zone (DIZ) (Staphylococcus aureus [6])
50	25	> 250	> 250	Cn1c(Br)c(Br)[n+](CC(=O)c2ccccc2)c1CO.[Br-]	inactive	9	7	7	–	–	–	–	–	–	–
–	–	–	–	SPIRAMYCIN	–	–	–	–	9	22	9	–	–	–	–
250	25	> 250	> 250	CCOC(=O)C[n+]1c(Br)c(Br)n(C)c1C.[Br-]	inactive	–	–	10	–	–	–	inactive	inactive	–	–
> 250	50	50	> 250	Cc1n(C)c([N+](=O)[O-])c[n+]1CC(=O)c1ccccc1.[Br-]	–	10	9	9	–	–	–	–	–	7	–
25	50	25	> 250	CCOC(=O)C[n+]1c(Br)c(Br)n(C)c1-c1ccccc1.[Br-]	–	7	–	9	–	–	–	–	inactive	7	–
25	25	> 250	> 250	CCOC(=O)C[n+]1c(I)c(I)n(C)c1C.[Br-]	inactive	9	–	–	–	–	–	–	inactive	–	inactive
25	150	> 250	> 250	CCOC(=O)C[n+]1c(Br)c(Br)n(C)c1CO.[Br-]	inactive	7	7	–	–	–	–	–	–	–	inactive
150	12.5	> 250	> 250	Cc1n(C)c(Br)c(Br)[n+]1CC(=O)c1ccccc1.[Br-]	–	9	9	7	–	–	–	–	–	7	–
6.2	6.2	50	250	CCOC(=O)C[n+]1cn(C)c(I)c1I.[Br-]	inactive	9	–	–	–	–	–	–	inactive	–	inactive
12.5	12.5	12.5	> 250	Cn1c[n+](CC(=O)c2ccccc2)cc1[N+](=O)[O-].[Br-]	inactive	9	–	–	–	–	–	–	inactive	–	inactive
12.5	12.5	25	> 250	Cc1n(C)c(I)c(I)[n+]1CC(=O)c1ccccc1.[Br-]	–	9	9	15	–	–	–	–	–	8	–
25	25	12.5	250	Cn1c[n+](CC(=O)c2ccccc2)c(I)c1I.[Br-]	–	8	12	15	–	–	–	–	–	9	–
50	50	150	250	Cn1c(Br)c(Br)[n+](CC(=O)c2ccccc2)c1-c1ccccc1.[Br-]	–	8	9	12	–	–	–	–	–	7	–
